Measured values published in ChEMBL document CHEMBL5104098, “Exploring the structure-activity relationship of benzylidene-2,3-dihydro-1H-inden-1-one compared to benzofuran-3(2H)-one derivatives as inhibitors of tau amyloid fibers” (Eur J Med Chem, 2022).
Active and inactive are the calls of the source. The rule behind the calls is not given here.

Tests used:
[1] = Inhibition of synthetic AcPHF6 peptide aggregation in pH 7.4 phosphate buffer assessed as reduction in fluorescence intensity at 10 uM and measured every minute over 2 hrs by ThT fluorescence assay relative to control
Outline: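 Fluorescence read every minute for 2 h, ex 440/em 480 nm. Intrinsic compound fluorescence corrected with peptide-free blank wells. Hexaplicate; % inhibition versus peptide-only control.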

[2] = Displacement of ThT from AcPHF6 in pH 7.4 phosphate buffer assessed as reduction in fluorescence intensity relative to control; details: dose 10.0 µM
Outline: (§1)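 Preformed AcPHF6 fibers (1 mM peptide left 24 h in deionised water) added to give 100 μM fibers with 10 μM ThT in 50 mM phosphate buffer pH 7.4, ≤0.5% DMSO; compound 10 μM (1:1 with ThT). Emission spectra recorded shortly after fiber addition, excitation 440 nm; % decrease calculated from emission intensity at 480 nm.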

[3] = Displacement of ThT from AcPHF6 in pH 7.4 phosphate buffer at 1:1 compound:ThT ratio; outline: as §1
[4] = Inhibition of synthetic AcPHF6 peptide aggregation in pH 7.4 phosphate buffer assessed as reduction in beta sheet formation at 100 uM incubated for 2 hrs by circular dichroism spectroscopy
Outline: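 CD samples: 100 μM AcPHF6 in 50 mM phosphate buffer, compound with <0.2% DMSO, 1 mm quartz cell. Spectra taken after 2 h at room temperature, 260–190 nm, 1 nm resolution, 1 s per point, 10 nm bandwidth. Compound level is printed as 10 μM in methods and 100 μM in legend.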

[5] = Inhibition of synthetic AcPHF6 peptide aggregation in pH 7.4 phosphate buffer assessed as reduction in beta sheet fibrillation at 100 uM incubated for 24 hrs by atomic force microscopy analysis
Outline: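 AFM imaging of samples taken from the CD preparations after 24 h fibrillation at room temperature; 100 μM AcPHF6 alone or with compound at 100 μM.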

Row | Compound | inhibition [1] [%] | inhibition [2] [%] | inhibition [3] | inhibition [4] | inhibition [5]
1 | COc1cccc(/C=C2\Oc3c(OC)cccc3C2=O)c1 | 69 | 45 | Active | – | –
2 | O=C1/C(=C/c2cc(O)c(O)c(O)c2)Cc2ccccc21 | 71 | 42 | Active | Active | Active
3 | O=C1/C(=C/c2ccc(O)cc2O)Oc2cc(O)cc(O)c21 | 94 | 89 | Active | – | –
4 | O=C1/C(=C/c2cc(O)c(O)c(O)c2)Oc2cc(O)cc(O)c21 | 99 | 94 | Active | – | –
5 | O=C1/C(=C/c2cc(O)c(O)c(O)c2)Oc2ccccc21 | 68 | 70 | Active | – | –
6 | O=C1/C(=C/c2ccc(O)c(O)c2)Oc2cc(O)cc(O)c21 | 93 | 85 | Active | – | –
7 | O=C1/C(=C/c2cc(O)c(O)c(O)c2)Oc2c(O)cccc21 | 91 | 88 | Active | – | –
8 | O=C1/C(=C/c2cc(O)c(O)c(O)c2)Cc2cc(O)cc(O)c21 | 87 | 90 | Active | Active | –
9 | O=C1/C(=C/c2cc(O)c(O)c(O)c2)Cc2c(O)cccc21 | 83 | 78 | Active | Active | –
10 | O=C1/C(=C/c2ccc(O)cc2O)Cc2cc(O)cc(O)c21 | 72 | 76 | Active | – | –
11 | O=C1/C(=C/c2ccc(O)c(O)c2)Cc2cc(O)cc(O)c21 | 78 | 65 | Active | – | –
